# Test results reported in article PMC10692362 (Acta Pharmaceutica Sinica. B, 2023).
# Numbering of substitutions follows the chain as printed. “And” between values parts separate entries of the source, which are not always exact repeats. Equal entries are not always repeated.
# Legend:
# [1] = system: T-47D^D538G cells; assay: Cell viability assay; assay type: cell-based, human; conditions: Homo sapiens, 72 h, read-out: T-47D^D538G IC50
# [2] = target: human ERβ LBD (Homo sapiens, UniProt Q92731); assay: Competitive fluorescence polarization binding assay, ERβ
# Chain of human ERβ LBD (Q92731 264-498 limits assumed): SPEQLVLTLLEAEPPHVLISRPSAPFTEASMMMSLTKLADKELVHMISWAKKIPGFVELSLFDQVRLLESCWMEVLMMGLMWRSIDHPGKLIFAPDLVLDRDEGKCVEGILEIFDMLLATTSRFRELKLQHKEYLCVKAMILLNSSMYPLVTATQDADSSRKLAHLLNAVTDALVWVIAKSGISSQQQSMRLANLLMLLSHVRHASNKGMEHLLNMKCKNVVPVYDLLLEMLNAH
# [3] = target: T1, ERα (Homo sapiens, UniProt P03372); assay: cell-based; assay type: cell-based
# T1 sequence (P03372 1-595): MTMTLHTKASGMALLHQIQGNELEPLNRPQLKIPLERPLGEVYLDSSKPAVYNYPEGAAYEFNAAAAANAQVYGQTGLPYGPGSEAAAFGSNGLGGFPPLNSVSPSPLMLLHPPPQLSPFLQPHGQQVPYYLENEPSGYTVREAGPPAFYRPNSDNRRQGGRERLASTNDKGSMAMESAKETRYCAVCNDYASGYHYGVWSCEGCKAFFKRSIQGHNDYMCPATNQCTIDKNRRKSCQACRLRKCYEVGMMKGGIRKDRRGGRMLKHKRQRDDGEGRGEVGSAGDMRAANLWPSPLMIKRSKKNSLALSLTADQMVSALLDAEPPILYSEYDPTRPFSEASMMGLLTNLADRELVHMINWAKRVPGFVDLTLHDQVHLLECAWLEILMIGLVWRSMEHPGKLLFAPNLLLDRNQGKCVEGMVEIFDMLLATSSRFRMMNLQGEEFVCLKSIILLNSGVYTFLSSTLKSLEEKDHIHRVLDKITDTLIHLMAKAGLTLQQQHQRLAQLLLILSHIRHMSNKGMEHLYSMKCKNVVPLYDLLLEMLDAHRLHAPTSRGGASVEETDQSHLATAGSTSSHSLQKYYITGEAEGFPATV
# [4] = system: MCF-7 cells; assay: Cell viability assay; assay type: cell-based, human
# [5] = target: T2, ERα C530S mutant (Homo sapiens, UniProt P03372, C530S); assay: Immunoblot analysis of ERα C530S mutant protein in HEK-293T cells; assay type: cell-based; conditions: HEK-293T^C530S cells, compared with wild type
# T2 sequence (P03372 1-595 C530S): T1 sequence (P03372 1-595) with C530S
# Method in brief: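 HEK-293T cells transfected with a plasmid carrying the single C530→S530 ERα point mutation, then treated with test compound. Cells lysed in RIPA buffer; proteins separated by SDS-PAGE and transferred to PVDF. Membranes blocked with 5% skim milk, probed overnight with rabbit anti-ERα and mouse anti-β-actin (loading control), then goat anti-rabbit secondary for 1 h. Developed by ECL.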
# [6] = target: T2, ERα C530S mutant; assay: Transcriptional activity; assay type: cell-based
# [7] = target: T3, ERα Y537S and C381S–C417S–Y537S proteins (Homo sapiens, UniProt P03372, Y537S); assay: Intact mass spectrometry to assess covalency; assay type: binding; conditions: 20 μmol/L compound : 1 μmol/L protein, 4 °C overnight
# T3 sequence (P03372 305-554 Y537S): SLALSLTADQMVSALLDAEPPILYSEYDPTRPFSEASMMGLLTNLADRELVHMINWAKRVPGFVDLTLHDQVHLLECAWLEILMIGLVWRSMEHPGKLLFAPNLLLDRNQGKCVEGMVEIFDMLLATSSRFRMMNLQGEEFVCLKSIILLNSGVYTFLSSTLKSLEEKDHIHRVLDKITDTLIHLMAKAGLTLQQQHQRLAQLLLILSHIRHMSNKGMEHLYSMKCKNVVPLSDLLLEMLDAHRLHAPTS
# [8] = target: ERβ (Homo sapiens, UniProt Q92731); assay: ER transcriptional activity; assay type: cell-based
# Chain of ERβ (Q92731 whole entry): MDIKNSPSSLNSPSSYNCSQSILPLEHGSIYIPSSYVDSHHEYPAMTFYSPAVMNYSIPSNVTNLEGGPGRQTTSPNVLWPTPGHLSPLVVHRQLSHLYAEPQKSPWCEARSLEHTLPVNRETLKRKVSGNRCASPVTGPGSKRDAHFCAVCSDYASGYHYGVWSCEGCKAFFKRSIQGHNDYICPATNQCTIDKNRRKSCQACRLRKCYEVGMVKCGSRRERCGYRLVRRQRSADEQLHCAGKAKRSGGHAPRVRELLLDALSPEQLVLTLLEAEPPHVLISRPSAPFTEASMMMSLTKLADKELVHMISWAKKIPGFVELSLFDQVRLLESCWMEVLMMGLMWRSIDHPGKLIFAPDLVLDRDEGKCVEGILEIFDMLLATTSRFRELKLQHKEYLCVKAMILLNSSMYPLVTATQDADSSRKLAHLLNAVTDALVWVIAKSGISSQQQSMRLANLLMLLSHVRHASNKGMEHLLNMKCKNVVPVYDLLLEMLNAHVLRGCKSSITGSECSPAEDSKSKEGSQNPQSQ
# [9] = system: T-47D cells; assay: Cell viability assay; assay type: cell-based, human; conditions: Homo sapiens, T47D, 72 h, read-out: T-47D IC50
# [10] = target: T4, human ERα LBD (Homo sapiens, UniProt P03372); assay: Competitive fluorescence polarization binding assay, ERα
# T4 sequence (P03372 311-547 limits assumed): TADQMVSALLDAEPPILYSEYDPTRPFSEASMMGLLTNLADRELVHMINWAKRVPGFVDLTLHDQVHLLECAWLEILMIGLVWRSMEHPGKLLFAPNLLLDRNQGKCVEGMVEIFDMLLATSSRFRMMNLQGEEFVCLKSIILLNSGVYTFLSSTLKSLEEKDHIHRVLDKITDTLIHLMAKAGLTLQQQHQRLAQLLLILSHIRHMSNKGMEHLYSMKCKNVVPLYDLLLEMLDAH
# [11] = system: LCC-2 cells; assay: Cell viability assay on tamoxifen-resistant LCC-2 cells; assay type: cell-based; conditions: Homo sapiens, LCC2, read-out: LCC-2 IC50
# [12] = target: T1, ERα; assay: Immunoblot analysis of ERα degradation in T-47D cells; assay type: cell-based; conditions: 5 μmol/L over 12 h
# [13] = IC50 estradiol/IC50 compound × 100, estradiol = 100%
# [14] = control as 0%, 10 nmol/L E2 as 100%
compound,measurement,setting,value
"CC(C)=CC(=O)Nc1ccc(C2=C(c3ccc(O)cc3)C3OC2CC3S(=O)(=O)N(CC(F)(F)F)c2ccc(O)cc2)cc1 (centres unmarked) [Compound 29c, N-(4-(3-(4-Hydroxyphenyl)-5-(N-(4-hydroxyphenyl)-N-(2,2,2-trifluoroethyl)sulfamoyl)-7-oxabicyclo[2.2.1]hept-2-en-2-yl)phenyl)-3-methylbut-2-enamide]",IC50,[1],1910 ± 180 nM
same,Ki,[2],10.9 nM
same,RBA ERβ,[2]; [13],0.61 ± 0.11%
same,IC50,[3],23 nM
same,Agonist mode ERα Eff (%E2),[3]; [14],5 ± 1 %E2
same,Antagonist mode ERα Eff (%E2),[3]; with 10 nmol/L 17β-estradiol,76 ± 1 %E2
same,"fold higher potency than 4-OHT, MCF-7",[4],12 fold
same,IC50,"[4]; Homo sapiens, MCF7, 72 h, read-out: MCF-7 IC50",56 ± 4 nM
same,"fold higher potency than Ful, MCF-7",[4]; compared with fulvestrant,2.5 fold
same,ERα C530S degradation ability,[5],decreased
same,IC50,[6],290 nM
same,Agonist mode ERα C530S Eff (%E2),"[6]; ERα C530S mutant, HEK-293T",2 ± 1 %E2
same,Antagonist mode ERα C530S Eff (%E2),"[6]; ERα C530S mutant, HEK-293T",33 ± 2 %E2
same,Effect of C530S mutation on antagonistic activity,"[6]; HEK-293T^C530S cells, compared with wild type",decreased
same,Covalent adduct with ERα (intact MS),[7],specifically and covalently bound to residue C530
same,Agonist mode ERβ Eff (%E2),[8]; [14],19 ± 1 %E2
same,Antagonist mode ERβ Eff (%E2),[8]; with 10 nmol/L 17β-estradiol,27 ± 2 %E2
same,IC50,[9],870 ± 150 nM
same,Ki,[10],0.09 nM
same,RBA ERα,[10]; [13],30.44% and 30.44 ± 1.13%
same,α/β ratio,[10]; ratio of RBA ERα to RBA ERβ,49.90
same,IC50,[11],2100 ± 370 nM
same,"ERα degradation time course, T-47D",[12],completely degraded
